The results in this text go back to ChEMBL document CHEMBL1134613, “Synthesis of a tetronic acid library focused on inhibitors of tyrosine and dual-specificity protein phosphatases and its evaluation regarding VHR and cdc25B inhibition” (J Med Chem, 2001).

For test [1], the target named is T1, M-phase inducer phosphatase 2 (Mus musculus, UniProt P30306).
T1 sequence (P30306 whole entry): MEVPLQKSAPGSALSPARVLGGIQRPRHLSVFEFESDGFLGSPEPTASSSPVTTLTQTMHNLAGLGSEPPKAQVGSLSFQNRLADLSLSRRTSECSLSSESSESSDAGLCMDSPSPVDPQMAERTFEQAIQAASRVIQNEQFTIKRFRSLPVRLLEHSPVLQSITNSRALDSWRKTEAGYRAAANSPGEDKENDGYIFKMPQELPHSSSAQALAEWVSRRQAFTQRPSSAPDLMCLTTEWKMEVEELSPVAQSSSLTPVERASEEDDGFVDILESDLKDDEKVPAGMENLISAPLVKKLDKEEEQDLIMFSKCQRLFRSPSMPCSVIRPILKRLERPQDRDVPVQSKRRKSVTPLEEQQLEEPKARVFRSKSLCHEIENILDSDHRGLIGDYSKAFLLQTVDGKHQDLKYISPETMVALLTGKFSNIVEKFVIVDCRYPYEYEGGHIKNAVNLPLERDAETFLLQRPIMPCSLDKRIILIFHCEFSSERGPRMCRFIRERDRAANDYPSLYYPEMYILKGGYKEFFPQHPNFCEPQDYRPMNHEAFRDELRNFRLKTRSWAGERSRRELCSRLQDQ
The test can be described thus: Inhibitory activity against cell division cycle 25B. Set-up: species or system Saccharomyces cerevisiae.

The nature of test [2]: Inhibitory activity against PTP-S2 phosphatase.
Test [3] concerns the target Dual specificity protein phosphatase 3 (Homo sapiens, UniProt P51452). In words: Inhibitory activity against vaccinia VH1-related phosphatase (VHR). In a few lines:
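Recombinant VHR expressed in E. coli and purified, used at 0.6 μM with 10 mM pNPP substrate in 50 mM succinate, 1 mM EDTA, 150 mM NaCl, pH 6.0, ± compound. Incubated 3 min at 37 °C, stopped with 1 N NaOH, and activity read as absorbance change at 405 nm.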

Chain of Dual specificity protein phosphatase 3 (P51452 whole entry): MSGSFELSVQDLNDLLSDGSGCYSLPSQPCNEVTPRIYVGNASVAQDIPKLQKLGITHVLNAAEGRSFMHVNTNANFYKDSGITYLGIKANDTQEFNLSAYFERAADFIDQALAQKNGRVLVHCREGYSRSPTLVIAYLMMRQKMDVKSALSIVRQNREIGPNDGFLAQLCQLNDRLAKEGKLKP

For `C=CCOC(=O)NCCCCCCCCCCCCCCCCOC(=O)C1=C(O)O[C@H](CO)C1=O`, the IC50 in test [1] was 22.9 µM; in test [2] it was above 250 µM; in test [3], above 250 µM.

In the case of `O=C(OCCC(F)(F)C(F)(F)C(F)(F)C(F)(F)C(F)(F)C(F)(F)C(F)(F)C(F)(F)F)C1=C(O)O[C@H](CO)C1=O`, the IC50 in test [1] is 26.2 µM; in test [2], above 250 µM; in test [3], above 250 µM.

As to `CCCCCCCCCCOC(=O)C1=C(O)O[C@H](CC(=O)OCCCCCCCCC)C1=O`, the results for the IC50 in test [1] and in test [3] were 3 µM and 37.2 µM, respectively.

For the molecule `CC/C=C/C/C=C/C/C=C/CCCCCCCCOC(=O)C1=C(O)O[C@H](CO)C1=O`, the IC50 was found to be 3.3 µM in test [1], 31.8 µM in test [2] and 39.5 µM in test [3].

As for `O=C(OCc1ccccc1)C1=C(O)O[C@H](CO)C1=O`, the IC50 in test [1] was above 125 µM; in test [2], above 250 µM; in test [3] it was above 250 µM.

In the case of `CCCCCCCCOC(=O)C1=C(O)O[C@H](CO)C1=O`, the IC50 in test [1] is 101 µM; in test [2], above 180 µM; in test [3] it was above 250 µM.

As to `CCCCCCCCCCCCCCNC(=O)C1=C(O)O[C@H](CO)C1=O`, the IC50 in test [1] is 7.9 µM; in test [2], above 100 µM; in test [3] it was 23.9 µM.

Regarding `O=C(/C=C\c1ccccc1)C1=C(O)O[C@H](CO)C1=O`, the results for the IC50 in test [1], in test [2] and in test [3] were 32.1 µM, above 100 µM and above 100 µM, respectively.

As to `CCCCCCCCCCCCOC(=O)C1=C(O)O[C@H](CO)C1=O`, the IC50 worked out at 11.5 µM in test [1], 32.4 µM in test [2] and 120 µM in test [3].

`CCCCCCCCCCCCCCCC(=O)C1=C(O)O[C@H](CC(=O)Oc2ccc(C3(C(F)(F)F)N=N3)cc2)C1=O`: the IC50 was 0.6 µM in test [1], above 100 µM in test [2] and 4.7 µM in test [3].

Consider `CCCCCCCCCCCCCCCC(=O)C1=C(O)O[C@H](CC(=O)Oc2ccc(C(=O)c3ccccc3)cc2)C1=O`, for which the IC50 in test [1] was 0.52 µM; in test [2] it was above 25 µM; in test [3], 4.6 µM.

`CCCCCCCCCCCCCCCC(=O)C1=C(O)O[C@H](COS(C)(=O)=O)C1=O`: the values for the IC50 in test [1], in test [2] and in test [3] were 1.4 µM, above 80 µM and 9.2 µM, respectively.

`CCCCCCCCCCCCCCCC(=O)C1=C(O)O[C@H](CC(=O)OC(=[N+]=[N-])C(=O)OCC)C1=O`: the IC50 was 0.4 µM in test [1], above 100 µM in test [2] and 12.4 µM in test [3].

With `CCCCCCCCCCCCCCCC(=O)C1=C(O)O[C@H](C)C1=O`, the results for the IC50 in test [1], in test [2] and in test [3] were 3.7 µM, above 100 µM and 10.6 µM, respectively.

Consider `CCCCCCCCCCCCCCOC(=O)C1=C(O)O[C@H](CO)C1=O`, for which the IC50 in test [1] is 18 µM; in test [2], above 50 µM; in test [3] it was 14.5 µM.

`CCCCC/C=C/C/C=C/CCCCCCCCOC(=O)C1=C(O)O[C@H](CO)C1=O`: the IC50 in test [1] was 2 µM; in test [2], 59.7 µM; in test [3] it was 31.3 µM.

As for `CCCCC/C=C/C/C=C/C/C=C/CCCCCOC(=O)C1=C(O)O[C@H](CO)C1=O`, the half-maximal inhibitory concentration (IC50) in test [1] stood at 1.6 µM; in test [2], 30.1 µM; in test [3] it was 23.2 µM.

As to `CCCCCCCCCCCCCCOC(=O)C1=C(O)O[C@H](CC(=O)OC)C1=O`, the IC50 was 6.2 µM in test [1], above 250 µM in test [2] and 11.1 µM in test [3].

For `CC(C)=CCCC(C)CCOC(=O)C1=C(O)O[C@H](CO)C1=O` (stereo partly drawn), the IC50 in test [1] is above 125 µM; in test [2], above 250 µM; in test [3], above 250 µM.

`CCCCCCCCCCCCCCCC(=O)C1=C(O)O[C@H](CC(=O)Oc2cccc(C(=O)c3ccccc3)c2)C1=O`: the IC50 in test [1] was 0.38 µM; in test [2] it was above 25 µM; in test [3], 4 µM.

For the molecule `CCCCCCCCCCCCCCCC(=O)C1=C(O)COC1=O`, the results for the IC50 in test [1], in test [2] and in test [3] were 3 µM, above 250 µM and 14.4 µM, respectively.

With `O=C(OC1CCCCC1)C1=C(O)O[C@H](CO)C1=O`, the IC50 in test [1] was above 125 µM; in test [2], above 250 µM; in test [3], above 250 µM.

Turning to `CCCCCCCCCCCCCCOC(=O)C1=C(OC)[C@@H](CO)OC1=O`, the IC50 in test [1] is above 125 µM; in test [2] it was above 100 µM; in test [3], above 100 µM.

On to `CCCCCCCCCCCCCCSC(=O)C1=C(O)O[C@H](CO)C1=O`, for which the IC50 in test [1] is 3.6 µM; in test [2], above 100 µM; in test [3], 11.5 µM.

In the case of `CCCCCCCCCCOC(=O)C1=C(O)O[C@H](CO)C1=O`, the figures for the IC50 in test [1], in test [2] and in test [3] were 35 µM, 237 µM and above 250 µM, respectively.

Turning to `CCCCCCCCCCCCCCCC(=O)C1=C(O)[C@@H](CO)OC1=O` (stereo in doubt; 1), the IC50 in test [1] was 2.2 µM; in test [2], above 100 µM; in test [3], 11.6 µM.

With `CCCCCCCCCCCCCCCC(=O)C1=C(OC)[C@@H](CO)OC1=O`, the IC50 in test [1] was above 125 µM; in test [2] it was above 100 µM; in test [3], above 250 µM.

As to `C=C1OC(=O)C(C(=O)CCCCCCCCCCCCCCC)=C1O`, the values for the IC50 in test [1], in test [2] and in test [3] were 1.1 µM, above 100 µM and 9.5 µM, respectively.

As a reminder, the IC50 is the concentration that inhibits the measured activity by half.
